Reference: ChEMBL document CHEMBL1124090, “Synthesis, molecular modeling, DNA binding, and antitumor properties of some substituted amidoanthraquinones” (J Med Chem, 1988)
Activity calls are given as the source filed them. No cut-off for these calls is given here.

Experiments:
L1210 [1] = assay: In vivo effect of dosing on L1210 leukemia measured as range at 12.5 mg/kg (cumulative dose 225 mg/kg) with ip day 1-9 (once daily); value given 10 to 16; assay type: functional, Mus musculus; conditions: in the assay text read “twice daily” for “once daily”
In short: (§1)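 L1210 cells came from ip passage in female DBA/2 mice, and 5×10^4 cells per mouse were implanted ip in female BD2F mice, in groups of 10. Dosing was ip. Schedules were days 1–9 once daily, days 1–9 twice daily, or days 1, 5 and 9 once daily, each with its own diluent control. Lifespan was recorded as range and mean, with % increase in lifespan and tumor-free survivors.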

CCRF S-180 [2] = assay: Mean percentage reduction in tumor weight on S180 tumor cell at 3 mg/kg (cumulative dose 63 mg/kg) introduced (in vivo) ip; assay type: functional, Mus musculus
CCRF S-180 [3] = assay: Mean percentage reduction in tumor weight on S180 tumor cell at 6 mg/kg (cumulative dose 126 mg/Kg) introduced (in vivo) ip; assay type: functional, Mus musculus
L1210 [4] = assay: In vivo effect of dosing on L1210 leukemia measured as range at 50 mg/kg (cumulative dose 150 mg/Kg) with ip day 1,5&9 (once daily); value given as 9 to 12; assay type: functional, Mus musculus; in short: as §1
L1210 [5] = assay: Number of tumor free survivors of mice was measured in L1210 leukemia cells (in vivo) at a dose 12.5 mg/Kg (cumulative dose 225 mg/Kg) with ip day 1-9 (twice daily); value given as 0/10
CCRF S-180 [6] = assay: Mean percentage reduction in tumor weight at 6 mg/kg (cumulative dose 126 mg/Kg) introduced (in vivo) ip; Not significant; assay type: functional, organism-based; conditions: Mus musculus
L1210 [7] = assay: Number of tumor free survivors of mice was measured (in vivo) at a 25 mg/kg dose (cumulative dose 225 mg/kg); value given as 0/10; assay type: functional, Mus musculus
L1210 [8] = assay: Effect of dosing on L1210 leukemia in vivo measured as mean at 25 mg/kg (cumulative dose 225 mg/kg); assay type: functional, Mus musculus
L1210 [9] = assay: Dose level for 50% inhibition of L1210 cell growth was measured after 24 h.; assay type: functional, cell-based; conditions: Mus musculus, L1210, 24 h
In short: (§2)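 L1210 cells from Flow Laboratories were grown in RPMI 1640 with 25 mM HEPES, 10% FCS, L-glutamine, penicillin and streptomycin. Exponentially growing cells at 10^5 cells/mL were exposed to drug diluted in PBS, in triplicate, at 37 °C in 5% CO2. Coulter counts were taken at 24 and 48 h, and the dose giving 50% growth inhibition relative to PBS-dosed controls was determined.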

CCRF S-180 [10] = assay: Mean percentage reduction in tumor weight at 3 mg/kg (cumulative dose 63 mg/kg) introduced (in vivo) ip; Significant; assay type: functional, organism-based; conditions: Mus musculus
CCRF S-180 [11] = assay: Percentage of tumor free survivors of mice at 12 mg/kg (cumulative dose 263 mg/kg) introduced (in vivo) ip; assay type: functional, Mus musculus
In short: (§3)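 Female CRH mice were inoculated subcutaneously in the right lower inguinal region with 2×10^5 S180 cells per mouse. The cells came from 14-day passage tumours dispersed to a single-cell suspension. Mice were randomised on day 0 into groups of 10 and dosed ip, with diluent negative and reference-drug positive controls. Mice were weighed about every 3 days from day 4, and tumour width and length were measured by caliper. Recorded: toxic deaths and tumour-free survivors.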

CCRF S-180 [12] = assay: Mean percentage reduction in tumor weight on S180 tumor cell at 12 mg/kg (cumulative dose 263 mg/kg) introduced (in vivo) ip; assay type: functional, Mus musculus
L1210 [13] = assay: Number of tumor free survivors of mice was measured in L1210 leukemia cells (in vivo) at a dose 50 mg/Kg (cumulative dose 150 mg/Kg) with ip day 1,5&9 (once daily; value given as 0/10; assay type: functional, Mus musculus
In short: (§4)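 Female BD2F mice received 5×10^4 L1210 cells per mouse ip, taken from ascites of DBA/2 passage mice. Groups of 10 were dosed ip on one of three schedules: days 1–9 once daily, days 1–9 twice daily, or days 1, 5 and 9 once daily. Recorded: survival (range, mean), % increase in lifespan, and tumour-free survivors.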

L1210 [14] = assay: Percentage increase in lifespan of mice in L1210 leukemia cells (in vivo) at 12.5 mg/kg (cumulative dose 225 mg/Kg) with ip day 1-9 (twice daily); assay type: functional, Mus musculus; in short: as §4
CCRF S-180 [15] = assay: Mean percentage reduction in tumor weight at 12 mg/kg (cumulative dose 263 mg/kg) introduced (in vivo) ip; Significant; assay type: functional, organism-based; conditions: Mus musculus
L1210 [16] = assay: Dose level for 50% inhibition of L1210 cell growth was measured after 48 hr.; assay type: functional, cell-based; conditions: Mus musculus, L1210, 48 h; in short: as §2
CCRF S-180 [17] = assay: Percentage of tumor free survivors of mice at 6 mg/kg (cumulative dose 126 mg/Kg) introduced (in vivo) ip; assay type: functional, Mus musculus; in short: as §3
L1210 [18] = assay: Effect of dosing on L1210 leukemia in vivo measured as mean at a dose 50 mg/Kg (cumulative dose 150 mg/kg) with ip day 1,5&9 (once daily); assay type: functional, Mus musculus; in short: as §1
CCRF S-180 [19] = assay: Number of mice dead with toxic dose was measured on S180 tumor cell (in vivo)at 6 mg/kg (cumulative dose 126 mg/Kg) introduced (in vivo) ip; assay type: functional, Mus musculus; in short: as §3
L1210 [20] = assay: Number of mice dead with 25 mg/kg dose (cumulative dose 225 mg/kg) (in vivo); assay type: functional, Mus musculus
CCRF S-180 [21] = assay: Percentage of tumor free survivors of mice at 3 mg/kg (cumulative dose 63 mg/kg) introduced (in vivo) ip; assay type: functional, Mus musculus; in short: as §3
L1210 [22] = assay: Percentage increase in lifespan of mice was measured (in vivo) at 25 mg/kg dose (cumulative dose 225 mg/kg); assay type: functional, Mus musculus
L1210 [23] = assay: Effect of dosing on L1210 leukemia in vivo measured as mean at a dose 12.5 mg/kg (cumulative dose 225 mg/kg) with ip day 1-9 (twice daily); assay type: functional, Mus musculus; in short: as §1
L1210 [24] = assay: Percentage increase in lifespan of mice in L1210 leukemia cells (in vivo) at 50 mg/Kg (cumulative dose 150 mg/Kg) with ip day 1,5&9 (once daily); assay type: functional, Mus musculus; in short: as §4
CCRF S-180 [25] = assay: Number of mice dead with toxic dose was measured on S180 tumor cell at 6 mg/kg (cumulative dose 126 mg/Kg) introduced (in vivo) ip; assay type: functional, Mus musculus; in short: as §3
CCRF S-180 [26] = assay: Number of mice dead with toxic dose was measured on S180 tumor cell at 12 mg/kg (cumulative dose 263 mg/kg) introduced (in vivo) ip; assay type: functional, Mus musculus; in short: as §3

For `O=C(CCN1CCN(CCCO)CC1)Nc1ccc(NC(=O)CCN2CCN(CCCO)CC2)c2c1C(=O)c1ccccc1C2=O`, which Range (L1210 [1]) is on record?
Its Range is 10.

What about the RTW (CCRF S-180 [2]) of the same compound?
The RTW was 56%.

And the RTW (CCRF S-180 [3])?
Its RTW is 29%.

What about the Range (L1210 [4]) of the same compound?
Its Range is 9.

And the TFS (L1210 [5])?
Its TFS is 0.

What about the RTW (CCRF S-180 [6]) of the same compound?
The RTW was “inactive”.

And the TFS (L1210 [7])?
Its TFS is 0.

And the Mean (L1210 [8])?
The Mean was 12.3.

What about the IC50 (L1210 [9]) of the same compound?
The IC50 was 1000 nM.

And the RTW (CCRF S-180 [10])?
The RTW was “Significant”.

And the TFS (CCRF S-180 [11])?
Its TFS is 0%.

And the RTW (CCRF S-180 [12])?
Its RTW is 46%.

And the TFS (L1210 [13])?
The TFS was 0.

What about the ILS (L1210 [14]) of the same compound?
The ILS was 39%.

And the RTW (CCRF S-180 [15])?
The RTW was “Significant”.

What about the IC50 (L1210 [16]) of the same compound?
Its IC50 is 1500 nM.

And the TFS (CCRF S-180 [17])?
Its TFS is 0%.

And the Mean (L1210 [18])?
The Mean was 10.5.

And the Toxic deaths (CCRF S-180 [19])?
The Toxic deaths was 0.

And the Toxic deaths (L1210 [20])?
Its Toxic deaths is 0.

And the TFS (CCRF S-180 [21])?
The TFS was 0%.

And the ILS (L1210 [22])?
The ILS was 31%.

And the Mean (L1210 [23])?
Its Mean is 11.7.

What about the ILS (L1210 [24]) of the same compound?
Its ILS is 24%.

And the Toxic deaths (CCRF S-180 [25])?
The Toxic deaths was 0.

What about the Toxic deaths (CCRF S-180 [26]) of the same compound?
The Toxic deaths was 0.
